From PubChem BioAssay
Most compounds without a hit are left out; they make up all but 3.4% or so of the library.
Arr AP2 block – blocks beta-arrestin peptide binding to AP2 adaptin; 340,000 tested, 0.31% active; inhibition, % at 10 µM; FITC-arrestin peptide / GST-AP2 beads, flow cytometry; AP2 beta2 appendage carries R879A mutation;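 active = inhibition above a set limit, near 3 SD of compounds lacking own fluorescence, cut at about 54% in these data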;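 note: plate controls were DMSO wells for no effect and 5 µM unlabelled arrestin peptide for full effect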
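Assay system: GST-AP2 R879A bound to glutathione beads, E. coli-expressed; Medium: PBS with 0.05% Tween 20 and 0.1% BSA; Also added: fluorescein-tagged arrestin peptide at 50 nM final; Timing: 12 min plus 1 h, RT; Measured by: flow cytometry, FL1 (488/535 nm); Evaluation: percent drop in bead-associated FITC signal.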
PolyA inhibitor – blocks polyadenylation in yeast reporter cells; S. cerevisiae SKY197-pL101 polyadenylation reporter, beta-gal luminescence; efflux-impaired pdr1/pdr3 knockout yeast; score 100 = 6 SD above DMSO; 300,000 tested, 0.02% active; AID 1875; activity score, % at 12 µM;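 active = lowest replicate activity score at least 50, where 100 means six control SD above control mean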;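 note: yeast exposed to compound for 9 h at 30 °C; higher score means more reporter readthrough which indicates perturbed polyadenylation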
APOBEC3G inh – inhibitors of human APOBEC3G DNA deaminase | Q9HC16 | recombinant A3G, ssDNA deamination FAM/TAMRA fluorescence | inhibition, % at 20 µM | 330,000 tested, 0.28% active | AID 493012;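 active = inhibition of at least 40% at 20 µM, with no more than 30% in the related APOBEC3A deaminase screen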;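 note: plate controls were DMSO wells with A3G for no effect and wells lacking A3G enzyme for full effect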
Target sequence (Q9HC16 whole entry, looked up): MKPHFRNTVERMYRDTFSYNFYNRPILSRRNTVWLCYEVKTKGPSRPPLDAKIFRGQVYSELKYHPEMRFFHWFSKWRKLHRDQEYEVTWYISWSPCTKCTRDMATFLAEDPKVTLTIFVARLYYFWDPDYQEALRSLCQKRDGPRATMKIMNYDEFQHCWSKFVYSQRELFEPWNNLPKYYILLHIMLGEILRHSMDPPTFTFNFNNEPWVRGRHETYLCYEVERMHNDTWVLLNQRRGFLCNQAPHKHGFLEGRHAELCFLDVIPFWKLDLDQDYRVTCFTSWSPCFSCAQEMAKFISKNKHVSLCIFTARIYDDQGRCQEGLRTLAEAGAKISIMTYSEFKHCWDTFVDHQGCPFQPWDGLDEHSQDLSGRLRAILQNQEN
UCH37 DUB inh – inhibitors of human deubiquitinating enzyme UCH37. inhibition, % (test concentration not listed). purified proteasome/UCH37, Ub-AMC cleavage fluorescence. Q9Y5K5. AID 588478. 330,000 tested, 0.33% active;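 active = mean inhibition over replicate wells above about 20%, limit read from the data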;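 note: 0% = compound-free wells with enzyme and 100% = wells lacking proteasome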
Target sequence (Q9Y5K5 whole entry, looked up): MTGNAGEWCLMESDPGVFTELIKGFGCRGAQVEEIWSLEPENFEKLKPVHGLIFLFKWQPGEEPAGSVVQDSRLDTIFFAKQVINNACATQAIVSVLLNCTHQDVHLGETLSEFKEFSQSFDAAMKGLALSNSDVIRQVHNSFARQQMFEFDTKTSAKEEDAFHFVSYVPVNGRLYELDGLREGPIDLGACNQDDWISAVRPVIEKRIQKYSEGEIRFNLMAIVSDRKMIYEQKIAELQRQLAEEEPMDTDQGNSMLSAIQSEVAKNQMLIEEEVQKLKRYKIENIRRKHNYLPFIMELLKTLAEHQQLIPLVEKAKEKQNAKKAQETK
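Test system – human UCH37 enzyme supplied as purified proteasome complex · Incubation – 30 min preincubation with enzyme, 25 min cleavage at room temperature · Detection – AMC fluorescence from Ub-AMC cleavage, excitation 355 nm, emission 460 nm · Benchmarks – no-proteasome wells (full inhibition) and compound-free wells (no inhibition)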
APOBEC3A inh – blocks human APOBEC3A ssDNA deamination; recombinant A3A, FAM/TAMRA ssDNA deamination fluorescence; 330,000 tested, 0.41% active; inhibition, % at 20 µM;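 active = at least 40% inhibition at 20 µM here, with at most 30% in a related deaminase screen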;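 note: plate controls were A3A with DMSO for no effect and wells lacking A3A enzyme for full effect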
AHR activator – activates the human aryl hydrocarbon receptor | activation, % at 5 µM | P35869 | 320,000 tested, 2.5% active | AHR-responsive luciferase reporter cells, luminescence; in the data active = activation above about 47%;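 note: 0% = vehicle wells and 100% = reference agonist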
APOBEC3A confirm – confirmation of human APOBEC3A DNA deaminase inhibitors. shares compounds with APOBEC3A inh. recombinant A3A, ssDNA deaminase UDG fluorescence assay. inhibition, % at 20 µM. 1,400 tested, 63% active;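 active = inhibition reaching a set limit, 80% of the first screen's cutoff, at 20 µM in any replicate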;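 note: plate controls were DMSO wells with A3A for no effect and wells lacking A3A enzyme for full effect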
UDG ctr A3A – counter-screen for APOBEC3A inhibitors: UDG. shares compounds with APOBEC3A inh. UDG counterscreen, FAM/TAMRA uracil oligo fluorescence. inhibition, % at 20 µM. 1,000 tested, under 10 active. AID 504714; call rule not given here
* marks the source's active call; other numbers are inactive results; nt = not tested or not shown; + = active, no number.

SMILES	Arr AP2 block	PolyA inhibitor	APOBEC3G inh	UCH37 DUB inh	APOBEC3A inh	AHR activator	APOBEC3A confirm	UDG ctr A3A
O=c1cc(CSc2nnc(-c3cccs3)n2Cc2ccccc2)nc2sc3ccccc3n12	-5.5	-5.2	21.6	3.4	47.4*	-1.4	24.2	nt
Cc1ccc(OCC(=O)Nc2ccc(S(=O)(=O)N(C)C3CCN(C)CC3)cc2)c(C)c1	-10.3	-10.2	15.8	6.2	43.1*	-2.2	55.0*	-2.7
O=C(NN=Cc1ccco1)Nc1cccc(Cl)c1	nt	nt	nt	6.9	nt	nt	nt	nt
CCCc1ccc(S(=O)(=O)NN=Cc2ccc3c(c2)OCO3)cc1	nt	nt	nt	2.5	nt	nt	nt	nt
O=C(NN=Cc1cccs1)C(O)c1ccccc1 (stereo unspecified)	nt	nt	nt	3.9	nt	nt	nt	nt
Cc1ccc2c(CC(=O)OCc3cc(=O)n4c(n3)sc3ccccc34)coc2c1	5.4	4.8	10.4	-2.7	43.8*	7.4	26.4	nt
CCOC(=O)C1CCN(C(=O)Cc2cccc3ccccc23)CC1	-6.5	-5.1	6.3	4.9	40.2*	-0.9	57.7*	0.8
CCOc1ccc(C=NNC(=O)c2ccc(F)cc2)cc1CN1CC2CC(C1)c1cccc(=O)n1C2 (stereo unspecified)	nt	nt	nt	4.2	nt	nt	nt	nt
Cc1ccc(-n2ncc3c(NCCCN4CCCC4=O)ncnc32)c(C)c1	8.4	6.0	-3.2	4.0	-0.6	-2.2	nt	nt
CC[n+]1ccc(C)c2cc(P(=O)(c3ccccc3)c3ccccc3)ccc21	10.3	13.0	26.3	9.8	62.7*	-0.4	+	3.8
COc1ccc(CCNC(=O)C(C)Sc2ccc(C)cc2)cc1OC (stereo unspecified)	-4.0	6.8	-7.4	3.9	86.3*	-1.2	-7.0	-3.3
Cc1nn(Cc2ccc(F)cc2)c(C)c1NC(=O)c1cc2ncc(Br)cn2n1	2.3	-4.3	4.3	3.5	40.7*	-1.0	26.4	nt
O=C(CCCOc1ccc(Cl)cc1Cl)NN=Cc1cccc([N+](=O)[O-])c1	nt	nt	nt	0.9	nt	nt	nt	nt
C[N+]1(CN2C(=O)C3C4C=CC(C4)C3C2=O)CCCCC1 (stereo unspecified)	7.1	-12.2	24.6	3.4	68.0*	-0.3	68.3*	-1.6
COc1ccc(CN(C)C(=O)CCCNC(=O)c2ccc(Cl)cc2)cc1	-3.3	-10.5	7.5	4.1	45.5*	-0.8	31.4	nt
CCN1C(=NCCN2CCOCC2)N[C@@H](c2ccccc2)C(C(=O)OC)=C1C	-6.6	10.0	5.7	4.9	48.6*	1.5	51.7*	-0.6
Cc1noc(C)c1CSCC(=O)Nc1nc2ccc(S(C)(=O)=O)cc2s1	40.0	-7.9	2.1	3.1	44.3*	8.9	14.8	nt
CCCCc1c(C)nc2ccc(OC)cc2c1SCCC(=O)O	-0.3	3.7	5.7	-0.9	42.0*	2.8	26.6	nt
Cc1cccc(C(=O)NN=CC(C)Cc2ccc3c(c2)OCO3)c1 (stereo unspecified)	nt	nt	nt	-0.3	nt	nt	nt	nt
CCN1C(=NCCOC)N[C@@H](c2cccs2)C(C(=O)OC)=C1C	10.4	-7.6	17.1	-1.5	57.7*	-1.4	66.9*	-5.3
CCCCCn1c2c(c(=N)c3ccccc31)CCC2	-36.9	-5.5	18.2	-4.7	57.5*	1.3	74.3*	1.5
Cn1nnnc1SCC(=O)Nc1ccc(Br)cc1Cl	-3.3	12.1	14.9	1.4	49.7*	-4.0	49.0*	-1.1
Nn1cnnc1NN=Cc1ccc(F)cc1	nt	nt	nt	1.5	nt	nt	nt	nt
Nc1ccc2oc(CCc3ccccc3)nc2c1	-6.6	2.3	-4.0	-3.2	59.7*	1.0	-6.6	-2.0
O=C(O)c1cc(O)c2c(c1)C(=O)c1cc(O)cc(O)c1C2=O	27.4	3.1	28.0	16.1	67.3*	3.7	59.0*	-0.1
SMILES	Arr AP2 block	PolyA inhibitor	APOBEC3G inh	UCH37 DUB inh	APOBEC3A inh	AHR activator	APOBEC3A confirm	UDG ctr A3A
O=C(CCc1ccccc1)Nc1ncn[nH]1	19.9	7.6	-6.8	0.8	93.6*	-1.0	7.2	2.8
Cc1ccc2nc(C)c(C(=O)NN=Cc3ccc(N4CCOCC4)cc3)cc2c1	nt	nt	nt	-49.2	nt	nt	nt	nt
CCN1CCN(c2ccc(S(=O)(=O)N3CCCCC3)cc2NC(=O)COc2ccccc2)CC1	-6.2	5.9	-9.2	2.5	13.3	0.4	nt	nt
O=C(Nc1cc2c(cc1Br)OCCCO2)c1ccccc1	-7.2	-1.8	1.9	2.5	54.7*	-1.1	1.3	nt
O=c1/c(=C/c2ccccn2)sc2nc3ccccc3n12	25.9	6.1	-4.0	nt	-0.9	30.8	nt	nt
NC(=O)NN=Cc1ccc(-n2nncc2-c2ccc(Cl)cc2)cc1	nt	nt	nt	3.0	nt	nt	nt	nt
O=C(NCc1ccccc1CN1CCCCC1)c1ccccc1N1CCCC1=O	-20.2	nt	14.2	4.1	56.9*	-0.7	60.5*	-2.7
C=CCn1c(C)c(/C=C/c2cc[n+](C)cc2)c2ccccc21	-8.9	6.4	-4.9	nt	42.2*	25.3	59.4*	-14.1
Cc1c2cccn2cc[n+]1C	-19.4	10.6	21.2	-153.8	41.8*	4.7	77.5*	1.1
COCCn1c(N)c(N(Cc2ccccc2)C(=O)C2=COCCO2)c(=O)[nH]c1=O	-15.4	-4.6	18.2	0.2	48.8*	-1.2	20.9	nt
CCN(CC)C(=O)Cn1c(C)c(/C=C/c2cc[n+](C)cc2)c2ccccc21	-3.3	-9.0	17.3	nt	64.2*	-2.0	62.0*	-5.1
CCOc1ccc(NC(C(=O)Nc2cccc(C(C)=O)c2)c2ccccc2)cc1 (stereo unspecified)	5.9	8.3	-2.6	5.9	43.2*	12.5	-10.7	-3.2
CC(C)OC(=NS(=O)(=O)c1ccc(Cl)cc1)c1ccccc1	nt	nt	nt	1.4	nt	nt	nt	nt
CC(=NNC(N)=S)C12CC3CC(CC(C3)C1)C2	nt	nt	nt	-1.0	nt	nt	nt	nt
COc1ccc([N+](=O)[O-])cc1CSc1ccccn1	-3.6	10.4	7.2	1.0	52.3*	6.0	45.8*	2.3
CC(=NNC(=O)c1cnccn1)c1ccncc1	nt	nt	nt	3.5	nt	nt	nt	nt
CC(=O)NC(Cc1ccccc1)C(=O)O (stereo unspecified)	-3.1	-18.4	-9.9	0.3	-3.4	-1.2	nt	nt
COc1ccc(C=NNC(=O)c2cccnc2)cc1COc1ccc([N+](=O)[O-])cc1	nt	nt	nt	2.3	nt	nt	nt	nt
